According to ChEMBL document CHEMBL1641515, “Inhibition of secreted phospholipases A₂ by 2-oxoamides based on α-amino acids: Synthesis, in vitro evaluation and molecular docking calculations” (Bioorg Med Chem, 2011):

Columns and labels:
[1] = target: T1, Phospholipase A2, membrane associated (Homo sapiens) (UniProt P14555); test: Inhibition of human group 2A sPLA2 at […] by fluorescence assay
T1 sequence (whole entry): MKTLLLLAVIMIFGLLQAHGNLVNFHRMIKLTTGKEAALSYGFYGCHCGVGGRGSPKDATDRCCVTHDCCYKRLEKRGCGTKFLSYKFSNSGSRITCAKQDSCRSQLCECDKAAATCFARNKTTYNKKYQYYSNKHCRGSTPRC

[2] = target: T2, Phospholipase A2 group V (Homo sapiens) (UniProt P39877); test: Inhibition of human group 5 sPLA2 at […] by fluorescence assay
T2 sequence (whole entry): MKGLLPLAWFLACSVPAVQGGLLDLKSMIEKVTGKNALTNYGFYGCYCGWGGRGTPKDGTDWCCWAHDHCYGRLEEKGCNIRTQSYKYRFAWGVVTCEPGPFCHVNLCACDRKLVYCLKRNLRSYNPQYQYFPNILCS

[3] = target: T3, Group 10 secretory phospholipase A2 (Homo sapiens) (UniProt O15496); test: Inhibition of human group 10 sPLA2 at […] by fluorescence assay
T3 sequence (whole entry): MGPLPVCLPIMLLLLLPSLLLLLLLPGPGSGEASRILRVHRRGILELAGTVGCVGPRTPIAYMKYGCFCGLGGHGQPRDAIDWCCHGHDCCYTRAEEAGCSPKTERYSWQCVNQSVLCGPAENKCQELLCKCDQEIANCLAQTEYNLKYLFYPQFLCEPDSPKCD

[4] = target: T4, Phospholipase A2, membrane associated (Homo sapiens, UniProt P14555); test: Inhibition of human group 2A sPLA2 by fluorescence assay
T4 sequence (P14555 whole entry): T1 sequence (whole entry)
In short: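 Continuous fluorimetric assay with recombinant human GIIA sPLA2 (6 ng/well) on pyrPG vesicles, pH 8.0 Tris buffer with Ca2+, KCl and BSA. Readout at ex 342/em 395 nm, initial slopes. […] Nonlinear variable-slope sigmoidal fit gives IC50; mean of duplicate or triplicate analyses with SD.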

Phospholipase A2 group V [5] = target: T5, Phospholipase A2 group V (Homo sapiens, UniProt P39877); test: Inhibition of human group 5 sPLA2 by fluorescence assay
T5 sequence (P39877 whole entry): T2 sequence (whole entry)
In short: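 Recombinant human GV sPLA2 (12.5 ng/well) with pyrPG vesicle substrate in Tris-HCl pH 8.0, KCl, CaCl2 and BSA. Monitored by fluorescence (342/395 nm), using initial slopes. […] IC50 by variable-slope sigmoidal regression on log concentration; duplicate or triplicate runs, mean with SD.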

[6] = target: T6, Group 10 secretory phospholipase A2 (Homo sapiens, UniProt O15496); test: Inhibition of human group 10 sPLA2 by fluorescence assay
T6 sequence (O15496 whole entry): T3 sequence (whole entry)

[7] = target: T7, Phospholipase A2, membrane associated (Mus musculus, UniProt P31482); test: Inhibition of mouse group 2A sPLA2 by fluorescence assay
T7 sequence (P31482 whole entry): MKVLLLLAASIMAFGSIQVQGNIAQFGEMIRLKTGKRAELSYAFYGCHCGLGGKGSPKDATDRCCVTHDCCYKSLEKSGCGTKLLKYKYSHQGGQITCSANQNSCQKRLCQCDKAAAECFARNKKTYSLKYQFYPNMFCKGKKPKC

Phospholipase A2 group V [8] = target: T8, Phospholipase A2 group V (Mus musculus, UniProt P97391); test: Inhibition of mouse group 5 sPLA2 by fluorescence assay
T8 sequence (P97391 whole entry): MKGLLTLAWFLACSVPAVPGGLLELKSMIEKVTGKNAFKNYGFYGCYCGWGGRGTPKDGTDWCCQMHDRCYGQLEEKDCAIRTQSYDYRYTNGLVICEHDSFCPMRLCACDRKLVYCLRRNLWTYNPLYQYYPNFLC

[9] = target: T9, Group 10 secretory phospholipase A2 (Mus musculus) (UniProt Q9QXX3); test: Inhibition of mouse group 10 sPLA2 by fluorescence assay; details: concentration not given here
T9 sequence (whole entry): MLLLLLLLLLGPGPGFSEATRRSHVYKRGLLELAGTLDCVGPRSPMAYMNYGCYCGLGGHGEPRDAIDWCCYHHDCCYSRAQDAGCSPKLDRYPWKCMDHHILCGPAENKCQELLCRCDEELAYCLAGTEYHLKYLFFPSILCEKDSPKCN
In short: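 Mouse GX sPLA2, recombinant, 10.7 ng per well, in 50 mM Tris-HCl pH 8.0 with 50 mM KCl, 1 mM CaCl2 and BSA. Started with pyrPG vesicles and read at ex 342/em 395 nm. Percent inhibition from initial fluorescence slopes at five concentrations. IC50 from a variable-slope sigmoidal dose-response fit.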

inhibition [1]	inhibition [2]	inhibition [3]	IC50 [4]	IC50 (Phospholipase A2 group V [5])	IC50 [6]	IC50 [7]	IC50 (Phospholipase A2 group V [8])	inhibition [9]	Compound
–	43%	23%	4.2 µM	–	–	–	–	–	CCCCCCCCCCCCCCC(=O)C(=O)NCC(=O)O
–	–	–	1.75 µM	1.5 µM	> 1.66 µM	–	–	–	CCCCCCCCCCCCCCC(=O)C(=O)N[C@H](CC(C)C)C(=O)O
–	–	–	> 1.66 µM	> 1.66 µM	–	–	–	–	CCCCCCCCCCCCCCCC(=O)N[C@@H](CC(C)C)C(=O)O
–	–	50%	0.3 µM	0.44 µM	–	0.18 µM	2.6 µM	58%	CCCCCCCCCCCCCCC(=O)C(=O)N[C@@H](CC(C)C)C(=O)O
–	47%	18%	5.6 µM	–	–	–	–	–	CCCCCCCCCCCCCCC(=O)C(=O)NCCC(=O)O

Further lines, the compound ahead of its results:

Compound	inhibition [1]	inhibition [2]	inhibition [3]	IC50 [4]	IC50 (Phospholipase A2 group V [5])	IC50 [6]	IC50 [7]	IC50 (Phospholipase A2 group V [8])	inhibition [9]
CCCCCCCCCCCCCCC(=O)C(=O)NCC(=O)OC	3%	9%	22%	–	–	–	–	–	–
CCCCCCCCCCCCCCC(=O)C(=O)NCCCCC(=O)O	–	49%	7%	11.7 µM	–	–	–	–	–
CCCCCCCCCCCCCCC(=O)C(=O)N[C@@H](Cc1ccccc1)C(=O)O	–	–	–	> 1.66 µM	> 1.66 µM	> 1.66 µM	–	–	–
